Reference: ChEMBL document CHEMBL5678815 (Clin Cancer Res, 2017)
Activity calls are given as the source filed them. No cut-off for these calls is given here.

Legend:
[1] = target: AP2-associated protein kinase 1 (Homo sapiens) (UniProt Q2M2I8); assay: Inhibition of human AAK1 assessed as remaining activity at 1 uM by ATP-competition binding assay relative to control
Summary of the method: (§1)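 KINOMEscan ATP-site-dependent competition binding panel of 395 human kinases, with compound tested at 1 μM. Binding is reported as remaining signal relative to control.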

[2] = target: RAC-alpha serine/threonine-protein kinase (Homo sapiens) (UniProt P31749); assay: Inhibition of human AKT1 assessed as remaining activity at 1 uM by ATP-competition binding assay relative to control; summary of the method: as §1
[3] = target: Serine/threonine-protein kinase B-raf (Homo sapiens) (UniProt P15056); assay: Inhibition of human BRAF assessed as remaining activity at 1 uM by ATP-competition binding assay relative to control; summary of the method: as §1
[4] = target: Protein-tyrosine kinase 6 (Homo sapiens) (UniProt Q13882); assay: Inhibition of human BRK assessed as remaining activity at 1 uM by ATP-competition binding assay relative to control; summary of the method: as §1
[5] = target: Calcium/calmodulin-dependent protein kinase type 1D (Homo sapiens) (UniProt Q8IU85); assay: Inhibition of human CAMK1D assessed as remaining activity at 1 uM by ATP-competition binding assay relative to control; summary of the method: as §1
[6] = target: Serine/threonine-protein kinase Chk2 (Homo sapiens) (UniProt O96017); assay: Inhibition of human CHEK2 assessed as remaining activity at 1 uM by ATP-competition binding assay relative to control; summary of the method: as §1
[7] = target: Macrophage colony-stimulating factor 1 receptor (Homo sapiens) (UniProt P07333); assay: Inhibition of human CSF1R assessed as remaining activity at 1 uM by ATP-competition binding assay relative to control; summary of the method: as §1
[8] = target: Death-associated protein kinase 2 (Homo sapiens) (UniProt Q9UIK4); assay: Inhibition of human DAPK2 assessed as remaining activity at 1 uM by ATP-competition binding assay relative to control; summary of the method: as §1
Death-associated protein kinase 2 (Homo sapiens), sequence (Q9UIK4 whole entry, looked up): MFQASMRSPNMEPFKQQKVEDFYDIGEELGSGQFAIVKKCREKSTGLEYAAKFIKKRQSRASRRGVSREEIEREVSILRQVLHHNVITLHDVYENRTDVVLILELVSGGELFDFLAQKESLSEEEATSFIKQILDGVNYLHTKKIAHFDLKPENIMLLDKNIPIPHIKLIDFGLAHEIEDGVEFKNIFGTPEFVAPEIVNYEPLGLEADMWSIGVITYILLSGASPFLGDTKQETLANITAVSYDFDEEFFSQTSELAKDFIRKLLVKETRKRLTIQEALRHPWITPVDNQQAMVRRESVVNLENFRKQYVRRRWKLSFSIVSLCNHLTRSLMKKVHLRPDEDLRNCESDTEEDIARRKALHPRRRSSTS

[9] = target: Dual specificity protein kinase CLK2 (Homo sapiens) (UniProt P49760); assay: Inhibition of human CLK2 assessed as remaining activity at 1 uM by ATP-competition binding assay relative to control; summary of the method: as §1
[10] = target: Ephrin type-A receptor 2 (Homo sapiens) (UniProt P29317); assay: Inhibition of human EPHA2 assessed as remaining activity at 1 uM by ATP-competition binding assay relative to control; summary of the method: as §1
[11] = target: Ephrin type-A receptor 8 (Homo sapiens) (UniProt P29322); assay: Inhibition of human EPHA8 assessed as remaining activity at 1 uM by ATP-competition binding assay relative to control
Ephrin type-A receptor 8 (Homo sapiens), sequence (P29322 whole entry): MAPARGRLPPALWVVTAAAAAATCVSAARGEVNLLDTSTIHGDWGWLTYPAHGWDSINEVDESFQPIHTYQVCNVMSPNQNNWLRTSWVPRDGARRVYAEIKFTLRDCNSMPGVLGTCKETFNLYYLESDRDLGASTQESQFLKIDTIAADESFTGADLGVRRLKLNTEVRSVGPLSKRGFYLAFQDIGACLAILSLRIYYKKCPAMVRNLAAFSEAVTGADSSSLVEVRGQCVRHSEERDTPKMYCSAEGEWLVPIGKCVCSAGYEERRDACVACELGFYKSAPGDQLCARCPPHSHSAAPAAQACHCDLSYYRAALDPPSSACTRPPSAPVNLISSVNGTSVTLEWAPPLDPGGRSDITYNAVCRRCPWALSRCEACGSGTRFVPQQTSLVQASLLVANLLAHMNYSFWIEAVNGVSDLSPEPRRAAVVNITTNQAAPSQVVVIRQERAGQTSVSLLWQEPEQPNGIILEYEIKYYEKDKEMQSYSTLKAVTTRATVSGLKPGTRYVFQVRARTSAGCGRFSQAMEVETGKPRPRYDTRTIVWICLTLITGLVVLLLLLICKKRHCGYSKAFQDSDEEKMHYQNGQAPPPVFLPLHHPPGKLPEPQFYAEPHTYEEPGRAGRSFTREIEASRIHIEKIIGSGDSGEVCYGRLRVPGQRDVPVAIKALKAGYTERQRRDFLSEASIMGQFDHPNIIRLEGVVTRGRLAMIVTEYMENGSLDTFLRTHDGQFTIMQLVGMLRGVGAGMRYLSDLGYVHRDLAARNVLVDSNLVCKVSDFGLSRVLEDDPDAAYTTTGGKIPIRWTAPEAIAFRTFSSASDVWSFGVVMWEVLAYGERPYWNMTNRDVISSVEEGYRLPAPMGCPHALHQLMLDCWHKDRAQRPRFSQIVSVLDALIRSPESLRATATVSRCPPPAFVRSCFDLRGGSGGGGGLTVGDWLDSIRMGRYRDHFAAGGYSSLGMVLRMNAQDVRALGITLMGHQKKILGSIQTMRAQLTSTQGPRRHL
Summary of the method: (§2)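 Single-point profiling at 1μM in an ATP-site-dependent competition binding assay across a panel of 395 human kinases, including mutant forms. The read-out is kinase binding signal in the presence of test agent, expressed as inhibition relative to the control signal. This screen assessed noncovalent binding interactions.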

[12] = target: Serine/threonine-protein kinase/endoribonuclease IRE1 (Homo sapiens) (UniProt O75460); assay: Inhibition of human ERN1 assessed as remaining activity at 1 uM by ATP-competition binding assay relative to control; summary of the method: as §2
[13] = tested on: eIF-2-alpha kinase GCN2 (Homo sapiens), Q9P2K8 [S808G]; assay: Inhibition of human GCN2 S808G mutant kinase domain 2 assessed as remaining activity at 1 uM by ATP-competition binding assay relative to control; summary of the method: as §2
[14] = target: Tyrosine-protein kinase HCK (Homo sapiens) (UniProt P08631); assay: Inhibition of human HCK assessed as remaining activity at 1 uM by ATP-competition binding assay relative to control; summary of the method: as §2
Tyrosine-protein kinase HCK (Homo sapiens), sequence (P08631 2-526 limits assumed): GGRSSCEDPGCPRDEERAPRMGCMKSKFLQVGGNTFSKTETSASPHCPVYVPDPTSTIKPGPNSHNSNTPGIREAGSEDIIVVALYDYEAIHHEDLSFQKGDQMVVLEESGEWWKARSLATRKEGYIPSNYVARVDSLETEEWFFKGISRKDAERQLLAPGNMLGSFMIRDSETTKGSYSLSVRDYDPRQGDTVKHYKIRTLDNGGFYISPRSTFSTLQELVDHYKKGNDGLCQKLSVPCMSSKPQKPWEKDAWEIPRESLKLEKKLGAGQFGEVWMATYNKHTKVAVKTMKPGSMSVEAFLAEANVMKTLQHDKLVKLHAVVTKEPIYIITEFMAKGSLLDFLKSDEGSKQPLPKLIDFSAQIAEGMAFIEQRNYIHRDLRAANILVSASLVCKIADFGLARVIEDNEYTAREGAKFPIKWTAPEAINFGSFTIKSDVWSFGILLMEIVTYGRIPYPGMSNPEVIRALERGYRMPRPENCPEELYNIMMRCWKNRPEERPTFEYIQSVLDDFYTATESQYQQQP

[15] = tested on: Mast/stem cell growth factor receptor Kit (Homo sapiens), P10721 [L576P]; assay: Inhibition of human KIT L576P mutant assessed as remaining activity at 1 uM by ATP-competition binding assay relative to control; summary of the method: as §2
[16] = target: Tyrosine-protein kinase Lck (Homo sapiens) (UniProt P06239); assay: Inhibition of human LCK assessed as remaining activity at 1 uM by ATP-competition binding assay relative to control; summary of the method: as §2
Tyrosine-protein kinase Lck (Homo sapiens), sequence (P06239 2-509 limits assumed): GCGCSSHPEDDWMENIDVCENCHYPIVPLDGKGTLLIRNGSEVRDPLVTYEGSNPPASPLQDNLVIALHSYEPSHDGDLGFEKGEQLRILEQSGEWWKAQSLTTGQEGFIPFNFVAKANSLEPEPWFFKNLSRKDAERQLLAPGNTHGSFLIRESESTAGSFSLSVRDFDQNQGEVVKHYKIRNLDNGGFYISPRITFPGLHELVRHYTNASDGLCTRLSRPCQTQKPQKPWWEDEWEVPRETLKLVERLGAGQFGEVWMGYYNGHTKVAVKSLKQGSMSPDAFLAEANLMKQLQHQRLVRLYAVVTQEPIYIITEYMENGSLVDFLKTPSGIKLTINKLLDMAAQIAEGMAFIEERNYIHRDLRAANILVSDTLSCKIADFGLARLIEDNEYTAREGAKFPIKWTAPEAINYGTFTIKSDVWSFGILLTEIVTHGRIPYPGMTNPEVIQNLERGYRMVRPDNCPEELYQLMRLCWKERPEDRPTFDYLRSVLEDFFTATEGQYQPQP

[17] = target: Mitogen-activated protein kinase kinase kinase 13 (Homo sapiens) (UniProt O43283); assay: Inhibition of human LZK assessed as remaining activity at 1 uM by ATP-competition binding assay relative to control; summary of the method: as §2
[18] = tested on: Mast/stem cell growth factor receptor Kit (Homo sapiens), P10721 [V559D,T670I]; assay: Inhibition of human KIT V559D/T670I mutant assessed as remaining activity at 1 uM by ATP-competition binding assay relative to control; summary of the method: as §2
[19] = target: Mitogen-activated protein kinase kinase kinase 11 (Homo sapiens) (UniProt Q16584); assay: Inhibition of human MLK3 assessed as remaining activity at 1 uM by ATP-competition binding assay relative to control; summary of the method: as §2
Mitogen-activated protein kinase kinase kinase 11 (Homo sapiens), sequence (Q16584 whole entry, looked up): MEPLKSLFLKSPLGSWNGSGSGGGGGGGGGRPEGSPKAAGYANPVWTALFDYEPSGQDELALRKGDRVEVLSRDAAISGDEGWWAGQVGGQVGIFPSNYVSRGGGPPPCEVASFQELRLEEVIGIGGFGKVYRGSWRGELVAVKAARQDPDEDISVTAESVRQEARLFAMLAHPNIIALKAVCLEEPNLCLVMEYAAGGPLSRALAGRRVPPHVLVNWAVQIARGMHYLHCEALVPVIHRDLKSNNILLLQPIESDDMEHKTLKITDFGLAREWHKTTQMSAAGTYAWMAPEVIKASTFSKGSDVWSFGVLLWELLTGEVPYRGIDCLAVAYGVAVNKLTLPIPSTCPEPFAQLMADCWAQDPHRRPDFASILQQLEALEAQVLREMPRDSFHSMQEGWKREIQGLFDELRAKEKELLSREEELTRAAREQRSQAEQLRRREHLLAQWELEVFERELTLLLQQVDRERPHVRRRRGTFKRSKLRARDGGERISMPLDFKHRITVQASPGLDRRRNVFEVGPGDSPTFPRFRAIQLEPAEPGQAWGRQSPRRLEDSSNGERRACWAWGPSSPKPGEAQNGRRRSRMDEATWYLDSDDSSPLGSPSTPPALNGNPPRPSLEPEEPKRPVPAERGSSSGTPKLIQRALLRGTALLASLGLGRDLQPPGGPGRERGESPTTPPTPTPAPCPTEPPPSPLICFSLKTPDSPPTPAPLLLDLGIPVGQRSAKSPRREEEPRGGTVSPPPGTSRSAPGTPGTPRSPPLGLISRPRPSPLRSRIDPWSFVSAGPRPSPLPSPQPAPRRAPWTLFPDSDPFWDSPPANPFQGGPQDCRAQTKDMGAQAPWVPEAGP

[20] = target: Cyclin-dependent kinase 15 (Homo sapiens) (UniProt Q96Q40); assay: Inhibition of human PFTAIRE2 assessed as remaining activity at 1 uM by ATP-competition binding assay relative to control; summary of the method: as §2
Cyclin-dependent kinase 15 (Homo sapiens), sequence (Q96Q40 whole entry): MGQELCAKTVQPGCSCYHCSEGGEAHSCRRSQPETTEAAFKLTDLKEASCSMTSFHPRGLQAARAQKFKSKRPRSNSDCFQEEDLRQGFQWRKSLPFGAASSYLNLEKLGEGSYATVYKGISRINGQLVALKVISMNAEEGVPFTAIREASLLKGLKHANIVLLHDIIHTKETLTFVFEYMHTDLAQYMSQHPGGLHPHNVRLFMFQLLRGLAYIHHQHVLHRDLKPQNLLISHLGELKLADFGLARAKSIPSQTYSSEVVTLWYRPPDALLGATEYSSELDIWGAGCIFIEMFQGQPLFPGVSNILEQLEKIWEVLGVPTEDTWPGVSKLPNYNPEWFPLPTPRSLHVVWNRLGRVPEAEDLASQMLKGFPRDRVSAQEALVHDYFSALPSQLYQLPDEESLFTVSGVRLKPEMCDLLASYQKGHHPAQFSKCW

[21] = target: Serine/threonine-protein kinase N2 (Homo sapiens) (UniProt Q16513); assay: Inhibition of human PKN2 assessed as remaining activity at 1 uM by ATP-competition binding assay relative to control
Summary of the method: (§3)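 Single-concentration (1 μM) screen in an ATP-site-dependent competition binding assay (KINOMEscan, outsourced) covering 395 human kinases, mutants included. Non-covalent binding was read as the remaining signal relative to the control signal.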

[22] = target: SRSF protein kinase 1 (Homo sapiens) (UniProt Q96SB4); assay: Inhibition of human SRPK1 assessed as remaining activity at 1 uM by ATP-competition binding assay relative to control; summary of the method: as §3
SRSF protein kinase 1 (Homo sapiens), sequence (Q96SB4 whole entry): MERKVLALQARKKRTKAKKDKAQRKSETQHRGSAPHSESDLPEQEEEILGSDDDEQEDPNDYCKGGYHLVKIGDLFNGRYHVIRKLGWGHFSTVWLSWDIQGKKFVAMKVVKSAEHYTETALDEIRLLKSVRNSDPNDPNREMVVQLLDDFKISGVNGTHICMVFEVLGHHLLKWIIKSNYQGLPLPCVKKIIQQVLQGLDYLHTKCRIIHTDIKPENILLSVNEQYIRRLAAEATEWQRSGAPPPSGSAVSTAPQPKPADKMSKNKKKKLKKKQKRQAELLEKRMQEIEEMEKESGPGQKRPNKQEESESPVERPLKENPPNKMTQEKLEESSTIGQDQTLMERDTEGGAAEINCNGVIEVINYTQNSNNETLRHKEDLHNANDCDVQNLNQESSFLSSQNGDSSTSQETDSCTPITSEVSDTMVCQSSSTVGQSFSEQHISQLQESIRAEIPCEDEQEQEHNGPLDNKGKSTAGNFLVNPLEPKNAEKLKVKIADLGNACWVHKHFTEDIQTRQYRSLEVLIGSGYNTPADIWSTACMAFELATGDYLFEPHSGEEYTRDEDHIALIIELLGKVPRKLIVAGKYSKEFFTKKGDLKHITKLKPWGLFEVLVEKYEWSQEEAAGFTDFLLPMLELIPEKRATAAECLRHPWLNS

[23] = target: Non-receptor tyrosine-protein kinase TNK1 (Homo sapiens) (UniProt Q13470); assay: Inhibition of human TNK1 assessed as remaining activity at 1 uM by ATP-competition binding assay relative to control; summary of the method: as §3
Non-receptor tyrosine-protein kinase TNK1 (Homo sapiens), sequence (Q13470 whole entry): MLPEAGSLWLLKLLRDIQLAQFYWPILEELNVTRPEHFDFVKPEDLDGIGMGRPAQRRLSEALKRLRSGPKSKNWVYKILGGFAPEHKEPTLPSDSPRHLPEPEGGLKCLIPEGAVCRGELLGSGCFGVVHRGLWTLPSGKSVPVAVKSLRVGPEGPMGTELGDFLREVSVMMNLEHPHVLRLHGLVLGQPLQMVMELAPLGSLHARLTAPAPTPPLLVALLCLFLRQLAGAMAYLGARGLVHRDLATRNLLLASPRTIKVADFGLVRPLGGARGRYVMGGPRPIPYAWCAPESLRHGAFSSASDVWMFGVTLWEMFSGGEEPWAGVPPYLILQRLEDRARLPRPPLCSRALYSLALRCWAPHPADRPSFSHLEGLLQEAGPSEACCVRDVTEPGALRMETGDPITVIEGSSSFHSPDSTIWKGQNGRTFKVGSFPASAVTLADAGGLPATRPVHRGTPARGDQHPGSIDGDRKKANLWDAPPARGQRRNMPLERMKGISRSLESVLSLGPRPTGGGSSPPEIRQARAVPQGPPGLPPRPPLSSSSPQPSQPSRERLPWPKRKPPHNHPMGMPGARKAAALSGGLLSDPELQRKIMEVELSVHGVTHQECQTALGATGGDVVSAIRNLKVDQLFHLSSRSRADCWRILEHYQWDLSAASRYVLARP

[24] = target: Dual specificity protein kinase TTK (Homo sapiens) (UniProt P33981); assay: Inhibition of human TTK assessed as remaining activity at 1 uM by ATP-competition binding assay relative to control; summary of the method: as §3
Splenocyte = assay: In vivo inhibition of BCR signaling in female […] mouse assessed as CD69 expression at 1.3 mg/kg, po administered and measured after stimulation with anti-IgM for 18 h by flow cytometry analysis; assay type: functional, organism-based
Summary of the method: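 Female C57BL/6 mice (5 per group per dose) were gavaged orally at 0.1–30 mg/kg. At 3 h, splenocytes were stimulated with anti-mouse IgM 10 μg/mL for 18 h at 37°C, 5% CO2. After Fc block, cells were stained for CD19 and CD69 with 7-AAD viability dye; >5,000 gated CD19+ cells acquired by flow cytometry.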

CLL mononuclear cell = assay: Antileukemic activity against human CLL mononuclear cells xenografted NSG mouse assessed as reduction in ki67 cells at 0.3 mg/ml preadministered with compound via drinking water and measured after 3 weeks by flow cytometry analysis; assay type: functional, cell-based
Summary of the method: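 Primary CLL patient mononuclear cells (1 × 10^8 per mouse) engrafted into NSG mice on day 0 after busulfan priming on day −1. Vehicle or drug was given in drinking water from day −1. Mice were killed 3 weeks after engraftment; spleens homogenized, filtered and RBC-lysed; whole blood collected. Six patients, 2–5 mice per patient; paired t-test per patient.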

CC#CC(=O)N1CCC[C@H]1c1nc(-c2ccc(C(=O)Nc3ccccn3)cc2)c2c(N)nccn12 [ACALABRUTINIB]
Activity [1]: 86% | Activity [2]: 93% | Activity [3]: 64% | Activity [4]: 79% | Activity [5]: 98% | Activity [6]: 94% | Activity [7]: 84% | Activity [8]: 80% | Activity [9]: 94% | Activity [10]: 91% | Activity [11]: 91% | Activity [12]: 85% | Activity [13]: 90% | Activity [14]: 62% | Activity [15]: 63% | Activity [16]: 90% | Activity [17]: 83% | Activity [18]: 55% | Activity [19]: 94% | Activity [20]: 76% | Activity [21]: 86% | Activity [22]: 67% | Activity [23]: 90% | Activity [24]: 91% | Activity (Splenocyte): Active | Activity (CLL mononuclear cell): Active
